This is an account of results in publication PMC8776895 (British journal of pharmacology, 2021).

Positions of bridges follow the written chain, without caps; N, C: chain ends. Residues, ends and D or L forms follow the SMILES beside them. No end group written: not given here.

What all share (assay type): cell-based
The target of one assay is m-CLR:m-RAMP1 (Mus musculus, UniProt Q9R1W5+Q9WTJ5). The assay is described as follows: cAMP production, agonist concentration-response, transfected Cos7 cells. Conditions: for EC50: SEM. In general terms: cAMP levels reflect the balance of adenylyl cyclase and phosphodiesterase activity.
Sequence of m-CLR:m-RAMP1 (Q9R1W5 23-463, one chain of several): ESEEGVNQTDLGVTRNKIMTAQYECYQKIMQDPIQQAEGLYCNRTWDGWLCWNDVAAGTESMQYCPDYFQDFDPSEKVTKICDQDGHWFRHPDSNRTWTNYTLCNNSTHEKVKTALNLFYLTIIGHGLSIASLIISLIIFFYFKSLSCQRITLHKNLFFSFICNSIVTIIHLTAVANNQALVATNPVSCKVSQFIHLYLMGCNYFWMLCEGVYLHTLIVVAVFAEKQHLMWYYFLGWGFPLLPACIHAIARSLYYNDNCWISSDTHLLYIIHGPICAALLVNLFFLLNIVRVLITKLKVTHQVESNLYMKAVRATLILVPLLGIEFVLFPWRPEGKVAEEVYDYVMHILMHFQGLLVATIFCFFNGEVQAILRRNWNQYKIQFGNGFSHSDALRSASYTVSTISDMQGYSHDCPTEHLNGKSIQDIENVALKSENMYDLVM
For the next assay, the target named is T1, m-CTR:m-RAMP2 (Mus musculus, UniProt Q60755+Q9WUP0, P10T).
T1 sequence (Q60755 42-496 isoform Q60755-2): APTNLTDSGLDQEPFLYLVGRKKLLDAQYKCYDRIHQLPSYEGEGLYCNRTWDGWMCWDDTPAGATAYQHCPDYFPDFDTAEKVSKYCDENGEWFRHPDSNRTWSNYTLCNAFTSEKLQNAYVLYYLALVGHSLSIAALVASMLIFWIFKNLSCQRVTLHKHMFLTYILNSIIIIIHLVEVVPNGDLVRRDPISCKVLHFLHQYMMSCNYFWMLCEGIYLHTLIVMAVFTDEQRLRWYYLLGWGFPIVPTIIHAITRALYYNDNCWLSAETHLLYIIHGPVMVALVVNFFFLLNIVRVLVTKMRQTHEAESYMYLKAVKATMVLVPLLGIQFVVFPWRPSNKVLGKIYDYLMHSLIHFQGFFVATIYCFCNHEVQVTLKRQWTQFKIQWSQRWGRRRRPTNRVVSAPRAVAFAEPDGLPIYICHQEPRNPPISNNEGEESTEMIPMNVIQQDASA
T1 sequence (Q9WUP0 45-189): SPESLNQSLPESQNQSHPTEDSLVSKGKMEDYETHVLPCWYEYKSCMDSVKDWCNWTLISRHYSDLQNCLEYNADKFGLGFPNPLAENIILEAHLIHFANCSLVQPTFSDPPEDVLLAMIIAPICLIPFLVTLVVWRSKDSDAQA
The assay is described as above. Conditions: SEM.

Assay [1] deals with T2, m-CLR:m-RAMP3 (Mus musculus, UniProt Q9R1W5+Q9WUP1). The description is as above. The settings on record: SEM.
T2 sequence (Q9R1W5 23-463, one chain of several): as the sequence (Q9R1W5 23-463, one chain of several) above
In another assay the target is T3, m-CTR:m-RAMP1 (Mus musculus, UniProt Q60755+Q9WTJ5).
T3 sequence (Q60755 42-496 isoform Q60755-2 limits assumed): T1 sequence (Q60755 42-496 isoform Q60755-2)
T3 sequence (Q9WTJ5 27-148): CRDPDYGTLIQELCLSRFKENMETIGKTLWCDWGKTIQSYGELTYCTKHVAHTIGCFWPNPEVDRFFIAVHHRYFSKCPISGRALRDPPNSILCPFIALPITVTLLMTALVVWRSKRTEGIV
The assay is described as above. Conditions: for EC50: SEM.

The next assay has as its target T4, m-CTR:m-RAMP3 (Mus musculus, UniProt Q60755+Q9WUP1).
T4 sequence (Q60755 42-496 isoform Q60755-2 limits assumed): T1 sequence (Q60755 42-496 isoform Q60755-2)
T4 sequence (Q9WUP1 23-147): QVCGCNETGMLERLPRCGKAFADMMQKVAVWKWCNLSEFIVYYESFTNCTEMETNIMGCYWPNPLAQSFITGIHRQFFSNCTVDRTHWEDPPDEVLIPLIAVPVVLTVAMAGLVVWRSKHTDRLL
The description is as above. Conditions: for EC50: SEM; for fold increase in potency relative to m-CTR alone: m-CTR:m-RAMP3 versus m-CTR:pcDNA.

Another assay has as its target m-CLR:pcDNA (Mus musculus, UniProt Q9R1W5). The assay is described as follows: cAMP production, agonist stimulation, Cos7 cells with m-CLR without RAMP. Conditions: concentrations as high as 10 μM. The method in brief: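 Mouse CLR was co-transfected 1:1 with empty pcDNA3.1(+) (no RAMP) into Cos-7 cells with polyethylenimine. Cells were seeded at 15,000–20,000/well, transfected 18–24 h later and used about 48 h after that. After 30 min in DMEM with 1 mM IBMX and 0.1% BSA, agonist peptides were applied for 15 min at 37 °C. Forskolin (100 µM final) served as positive control. cAMP was quantified by LANCE assay from a standard curve, in duplicate or triplicate.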

The target in assay [2] is T5, m-CLR:m-RAMP2 (Mus musculus, UniProt Q9R1W5+Q9WUP0, P10T). The assay is described as follows: cAMP production, agonist concentration-response, transfected Cos7 cells. The settings on record: for EC50: SEM.
T5 sequence (Q9R1W5 23-463, one chain of several): as the sequence (Q9R1W5 23-463, one chain of several) above
Assay [3] concerns the target T6, m-CTR:pcDNA (m-CTR alone) (Mus musculus, UniProt Q60755).
T6 sequence (Q60755 42-496 isoform Q60755-2 limits assumed): T1 sequence (Q60755 42-496 isoform Q60755-2)
The assay is described as above. The settings on record: SEM.

In assay [4] the target is T5, m-CLR:m-RAMP2. In words: Antagonism of agonist-stimulated cAMP production, transfected Cos7 cells.
Assay [5] concerns the target T2, m-CLR:m-RAMP3. Described as above. The settings on record: agonist m-AM, mean ± s.e.m., n = 5, SEM.

Sequence of m-CLR:pcDNA (Q9R1W5 23-463): as the sequence (Q9R1W5 23-463, one chain of several) above

As for “YRQSMNQGSRSNGCRFGTCTFQKLAHQIYQLTDKDKDGMAPRNKISPQGY-NH2 (disulfide 14-19) [m-AM]”, the EC50 – broadly, the concentration giving half of the maximal effect – at m-CLR:m-RAMP1 is 6.61 nM; at m-CTR:m-RAMP2, 19.5 nM; at m-CLR:m-RAMP3 [1], 0.468 nM; at m-CTR:m-RAMP1, 27.5 nM; at m-CTR:m-RAMP3, 3.55 nM; at m-CLR:m-RAMP2 [2], 1.55 nM. This compound also gave an EC50 in [3] of 37.2 nM. Also, on m-CTR:m-RAMP3, the “fold increase in potency relative to m-CTR alone” value came out at 11 fold. For the same compound, the “cAMP response to stimulation” value at m-CLR:pcDNA is given as “did not respond”.

Regarding “PHAQLLRVGCVLGTCQVQNLSHRLWQLVRPAGRRDSAPVDPSSPHSY-NH2 (disulfide 10-15) [m-AM2_47]”, the 50% effective concentration (EC50) was 4.47 nM at m-CLR:m-RAMP1; 42.7 nM at m-CTR:m-RAMP2; 1.32 nM on m-CLR:m-RAMP3 [1]; 6.92 nM on m-CTR:m-RAMP1; 2.14 nM on m-CTR:m-RAMP3; 10.5 nM at m-CLR:m-RAMP2 [2]. Besides, in [3], the EC50 is 56.2 nM. Also, the “fold increase in potency relative to m-CTR alone” value at m-CTR:m-RAMP1 (m-CTR:m-RAMP1 versus m-CTR:pcDNA) was “eight”; on m-CTR:m-RAMP3 it was 26 fold. At m-CLR:m-RAMP2 [2] (m-CLR:m-RAMP2, cAMP pEC50), the “fold less potent than m-AM” value was “~ seven”.

Consider `CC(C)C[C@H](NC(=O)[C@H](CCCNC(=N)N)NC(=O)[C@H](Cc1c[nH]cn1)NC(=O)[C@H](CO)NC(=O)[C@H](CC(C)C)NC(=O)[C@H](CC(N)=O)NC(=O)[C@H](CCC(N)=O)NC(=O)[C@@H](NC(=O)[C@H](CCC(N)=O)NC(=O)[C@@H]1CSSC[C@H](NC(=O)CNC(=O)[C@@H](N)C(C)C)C(=O)N[C@@H](C(C)C)C(=O)N[C@@H](CC(C)C)C(=O)NCC(=O)N[C@@H]([C@@H](C)O)C(=O)N1)C(C)C)C(=O)N[C@@H](Cc1c[nH]c2ccccc12)C(=O)N[C@@H](CCC(N)=O)C(=O)N[C@@H](CC(C)C)C(=O)N[C@H](C(=O)N[C@@H](CCCNC(=N)N)C(=O)N1CCC[C@H]1C(=O)N[C@@H](C)C(=O)NCC(=O)N[C@@H](CCCNC(=N)N)C(=O)N[C@@H](CCCNC(=N)N)C(=O)N[C@@H](CC(=O)O)C(=O)N[C@@H](CO)C(=O)N[C@@H](C)C(=O)N1CCC[C@H]1C(=O)N[C@H](C(=O)N[C@@H](CC(=O)O)C(=O)N1CCC[C@H]1C(=O)N[C@@H](CO)C(=O)N[C@@H](CO)C(=O)N1CCC[C@H]1C(=O)N[C@@H](Cc1c[nH]cn1)C(=O)N[C@@H](CO)C(=O)N[C@@H](Cc1ccc(O)cc1)C(N)=O)C(C)C)C(C)C` [m-AM2_40] (H-VGCVLGTCQVQNLSHRLWQLVRPAGRRDSAPVDPSSPHSY-NH2; disulfide 3-8; N-terminus assumed), for which the EC50 on m-CLR:m-RAMP1 was 0.955 nM; on m-CTR:m-RAMP2 it was 8.13 nM; on m-CLR:m-RAMP3 [1], 0.776 nM; on m-CTR:m-RAMP1, 3.02 nM; on m-CTR:m-RAMP3 it was 1.66 nM; at m-CLR:m-RAMP2 [2] it was 3.72 nM. This compound showed an EC50 in assay [3] of 12.3 nM. The “fold less potent than m/r-αCGRP” value on m-CLR:m-RAMP1 (m-CLR:m-RAMP1, cAMP pEC50) was “approximately 14 fold”.

For the compound “h-AM22-52: commonly used AM-receptor antagonist, purchased from Bachem”, the pA2 (as a rule, the negative logarithm of the molar antagonist concentration that doubles the agonist concentration needed for the same response) with m-CLR:m-RAMP2 [4] (agonist m-AM, m-CLR:m-RAMP2, mean ± s.e.m., n = 5, SEM) is listed as 5.71 ± 0.03; with m-CLR:m-RAMP3 [5], 5.19 ± 0.21. The “fold more effective at m-CLR:m-RAMP2 over m-CLR:m-RAMP3” value with m-CLR:m-RAMP2 [4] (from pA2, agonist m-AM) was “three”.
